Data set [1] relates to CEM and COLO 205 cells. The conditions noted are these: 1 mM positive control, 24 h; cell line not stated.
For data set [2], the system named is poly-ubiquitinated proteins in CEM cells. Kind of data set: Western blot of poly-ubiquitinated proteins. Type of data set: cell-based, human. The settings on record: 8 h, in comparison to COLO 205. An outline of the steps: (§1)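 3,000,000 cells per T-25 flask in 10 ml RPMI were treated 8 h at twice the CC50, with MG-132 and 0.3% PEG-400 vehicle controls. Cells were PBS-washed and lysed by boiling 15 min in 2x Laemmli buffer. 100 μg protein was run on 7% SDS-PAGE and transferred to PVDF. Blots were blocked overnight in 5% milk, then probed with mouse anti-ubiquitin (1 h) and HRP anti-mouse (1:10,000, 1 h). ECL imaging and densitometry followed.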
Background: In western blotting, separated proteins are transferred to a membrane and probed.

The subject of data set [3] is poly-ubiquitinated proteins in COLO 205 cells. Put plainly: Western blot of poly-ubiquitinated proteins. Type of data set: cell-based, human. The settings on record: COLO 205, 8 h, 2X CC50. An outline of the steps:
as §1

A short description of data set [4]: Differential nuclear staining. Format: cell-based, human. The settings on record: human, Hs-27 cells (non-cancerous reference) versus CEM cells.
Data set [5] deals with CEM. Put plainly: Differential nuclear staining. Format: cell-based, human. The settings on record: CEM; concentration used for cell cycle analysis.
Data set [6] is described as follows: Differential nuclear staining. The conditions noted are these: human, Hs-27 cells (non-cancerous reference) versus RAMOS cells. Type of data set: cell-based. In outline:
(§2)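 Cells were seeded at 10,000/well in 96-well plates; adherent lines attached overnight. A 0.1–5 μM gradient was applied for 48 h, with 1% DMSO, 1 mM H2O2 and untreated wells. PI and Hoechst 33342 (5 μg/ml each) were added 2 h before reading at 37°C. Wells were imaged to separate dead from total nuclei. CC50 was obtained by linear interpolation of the dose-response. Selectivity index uses Hs-27 as the non-cancer reference.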

For data set [7], the system named is RAMOS. Put plainly: Differential nuclear staining. Format: cell-based. The conditions noted are these: Homo sapiens, Ramos, 48 h. An outline of the steps:
as §2

Data set [8] is described as follows: Differential nuclear staining. Type of data set: cell-based. The conditions noted are these: human, Hs-27 cells (non-cancerous reference) versus HL-60 cells. In outline:
as §2

Data set [9] deals with HL-60. Put plainly: Differential nuclear staining. Type of data set: cell-based. The conditions noted are these: Homo sapiens, HL-60, 48 h. An outline of the steps: as §2
Data set [10] in a line: Differential nuclear staining. Type of data set: cell-based. The conditions noted are these: human. In outline: as §2
Data set [11] relates to MDA-MB-231. Kind of data set: Differential nuclear staining. The conditions noted are these: Homo sapiens, MDA-MB-231, 48 h. Type of data set: cell-based. An outline of the steps: as §2
Data set [12] in a line: Differential nuclear staining. Format: cell-based. The conditions noted are these: human; for selectivity ratio at 48 h: Hs-27 cells (non-cancerous reference) versus MCF-10 A cells; for CC50 at 48 h: MCF-10 A cells (breast epithelial). In outline:
as §2

The nature of data set [13]: Differential nuclear staining. Type of data set: cell-based. The settings on record: human, Hs-27 cells (non-cancerous reference) versus HT-29 cells. In outline:
as §2

Data set [14] deals with HT-29. Put plainly: Differential nuclear staining. Type of data set: cell-based. The settings on record: Homo sapiens, HT-29, 48 h. An outline of the steps: as §2
A short description of data set [15]: Differential nuclear staining. Format: cell-based, human. The settings on record: human, Hs-27 cells (non-cancerous reference) versus COLO 205 cells.
Data set [16] relates to COLO 205. Put plainly: Differential nuclear staining. Type of data set: cell-based, human. The settings on record: for CC20: COLO 205, concentration used for cell cycle analysis; for CC50: Homo sapiens.
A short description of data set [17]: Differential nuclear staining. Type of data set: cell-based. The settings on record: human, CCD-112-CoN cells (non-cancerous colon fibroblasts). An outline of the steps:
as §2

A short description of data set [18]: Differential nuclear staining. Type of data set: cell-based. The settings on record: human, HS-27 cells (normal foreskin, non-cancer). In outline:
as §2

The nature of data set [19]: Differential nuclear staining. Type of data set: cell-based. The conditions noted are these: human, Hs-27 cells (non-cancerous reference) versus PANC-1 cells. In outline: as §2
The subject of data set [20] is PANC-1. Kind of data set: Differential nuclear staining. Type of data set: cell-based. The conditions noted are these: Homo sapiens, PANC-1, 48 h. An outline of the steps:
as §2

Data set [21] is described as follows: Differential nuclear staining. Type of data set: cell-based. The settings on record: human, Hs-27 cells (non-cancerous reference) versus PC-3 cells. An outline of the steps: as §2
The test system of data set [22] is PC-3. Kind of data set: Differential nuclear staining. Format: cell-based. The conditions noted are these: Homo sapiens, PC-3, 48 h. An outline of the steps: as §2
Data set [23] can be described thus: Differential nuclear staining. Type of data set: cell-based. The conditions noted are these: human, Hs-27 cells (non-cancerous reference) versus U266 cells. An outline of the steps:
as §2

Data set [24] concerns U266. Kind of data set: Differential nuclear staining. The conditions noted are these: Homo sapiens, U-266, 48 h. Type of data set: cell-based. An outline of the steps: as §2
A short description of data set [25]: Differential nuclear staining. Format: cell-based. The conditions noted are these: human, Hs-27 cells (non-cancerous reference) versus RPMI-8226 cells. An outline of the steps:
as §2

Data set [26] has as its system RPMI-8226. Kind of data set: Differential nuclear staining. The settings on record: Homo sapiens, RPMI-8226, 48 h. Type of data set: cell-based. In outline:
as §2

Data set [27] is described as follows: Differential nuclear staining. Format: cell-based. The settings on record: human, Hs-27 cells (non-cancerous reference) versus MM1 S cells. An outline of the steps: as §2
In data set [28] the test system is MM1 S. Put plainly: Differential nuclear staining. Type of data set: cell-based. The settings on record: Homo sapiens, MM1.S, 48 h. In outline: as §2
Data set [29] is described as follows: Differential nuclear staining. Format: cell-based. The settings on record: human, Hs-27 cells (non-cancerous reference) versus MM1 R cells. In outline: as §2
The test system of data set [30] is MM1 R. Kind of data set: Differential nuclear staining. Format: cell-based. The settings on record: Homo sapiens, MM.1R, 48 h. An outline of the steps: as §2
Data set [31] deals with CEM cells. Put plainly: Annexin V-FITC/PI apoptosis/necrosis assay. Format: cell-based, human. The conditions noted are these: 24 h, 2x CC50, compared to DMSO solvent control.
For data set [32], the system named is COLO 205 cells. Put plainly: Annexin V-FITC/PI apoptosis/necrosis assay. Type of data set: cell-based, human. The settings on record: COLO 205, 24 h, 2x CC50, compared to DMSO solvent control.
For data set [33], the system named is CEM cells. Kind of data set: Reactive oxygen species accumulation. Type of data set: cell-based, human. The conditions noted are these: 6 h, compared with DMSO-treated cells.
For data set [34], the system named is COLO 205 cells. Put plainly: Reactive oxygen species accumulation. Type of data set: cell-based, human. The settings on record: COLO 205, 6 h, compared with DMSO-treated cells.
The test system of data set [35] is CEM cells. Put plainly: Mitochondrial membrane potential. Format: cell-based, human. The settings on record: 6 h, CC50 and twice the CC50, vs untreated and DMSO.
The test system of data set [36] is COLO 205 cells. Kind of data set: Mitochondrial membrane potential. Type of data set: cell-based, human. The settings on record: COLO 205, 6 h, CC50 and twice the CC50, vs untreated and DMSO.
Data set [37] deals with caspase-3/7 in CEM cells. Kind of data set: Caspase-3/7 activation. The settings on record: 7.5 h, CC50 and twice the CC50, vs vehicle control (1% DMSO). Format: cell-based, human.
Data set [38] has as its system caspase-3/7 in COLO 205 cells. Kind of data set: Caspase-3/7 activation. Type of data set: cell-based, human. The conditions noted are these: COLO 205, 7.5 h, CC50 and twice the CC50, vs vehicle control (1% DMSO).
In data set [39] the test system is CEM cells. Kind of data set: Cell cycle profile analysis. The settings on record: CC20, 72 h. Type of data set: cell-based, human.
Data set [40] has as its system COLO 205 cells. Put plainly: Cell cycle profile analysis. The conditions noted are these: COLO 205, CC20, 72 h. Type of data set: cell-based, human.
Where [41] appears, read: COLO 205, 24 h, read-out: 24 h CC50.

Each structure is given as a SMILES string. Like-named read-outs stand apart in the source and are kept apart here. Residues, ends and D or L forms follow the SMILES beside them. *: point of attachment. Cbz = O=C(OCc1ccccc1)*

As to `OO` [H20_2, hydrogen peroxide], the “percentage of PS externalization” value in [1] was 39%.
`CC(C)C[C@@H](C=O)NC(=O)[C@H](CC(C)C)NC(=O)[C@H](CC(C)C)NC(=O)OCc1ccccc1` [MG132, reference compound] (Cbz-Leu-Leu-Leu-aldehyde): the “proteasome inhibition (poly-ubiquitinated proteins, in words)” value in [2] is reported as “slight proteasome inhibition”. In addition, the “accumulation of high molecular weight poly-ubiquitinated proteins (densitometry)” value (from here on “accumulation … (densitometry)”) in data set [3] is reported as 1 fold increase.
One may read the CC50 as the concentration at which the toxic effect on the cells reaches its halfway point. For `O=C1C(=Cc2ccc(F)c(F)c2)CN(C(=O)C(Cl)Cl)CC1=Cc1ccc(F)c(F)c1` [compound 2608, 1-dichloroacetyl – 3,5-bis(3,4-difluorobenzylidene)-4-piperidone], the selectivity ratio at 48 h is 22.8 in data set [4]; 4.79 in data set [6]; 7.11 in data set [8]; 9.68 in data set [10]; 2.6 in [12]; 2.8 in data set [13]. Moreover, the selectivity ratio at 48 h stood at 1.07 in data set [15]; 0.4 in data set [19]; 1.51 in [21]; 31.6 in [23]; 11.5 in [25]; 25.1 in data set [27]. For the same compound, in data set [29], the selectivity ratio at 48 h stood at 28.4. For the same compound, the results for the CC20 in data set [5] and in data set [16] were 39.7 nM and 761.6 nM, respectively. For the same compound, the CC50 in data set [7] was 95 nM; in [9] it was 64 nM; in [11], 47 nM; in [14], 162 nM; in [16] (setting [41]), 1900 nM; in [16] (COLO 205, 48 h), 424 nM. Besides, the CC50 in data set [20] was 1130 nM; in data set [22], 301 nM; in [24], 14.4 nM; in [26] it was 39.7 nM; in data set [28], 18.1 nM; in data set [30], 16 nM. The values for the CC50 at 48 h in data set [12], in [17] and in data set [18] were 175 nM, 120 nM and 455 nM, respectively. The “PS externalization (Annexin V-FITC positive cells)” value in data set [31] and in data set [32] was “significant PS externalization” in each case. In addition, the ROS accumulation entry in [33] and in data set [34] was “Significant ROS” in each case. The mitochondrial depolarization entry in [35] and in data set [36] was “significant mitochondrial depolarization” throughout. For the same compound, the caspase-3/7 activation result in data set [37] and in [38] was “significant caspase-3/7 activation” each time. The results for the “DNA fragmentation (sub G0/G1)” value in data set [39] and in data set [40] were “induced DNA fragmentation” and “but not in COLO 205”, respectively. The cell cycle profile result in [40] is given as “did not alter the cell cycle profile”. Moreover, the “accumulation … (densitometry)” value in [3] is 0.40 fold increase.
As for `O=C1C(=Cc2ccc(Cl)c(Cl)c2)CN(C(=O)C(Cl)Cl)CC1=Cc1ccc(Cl)c(Cl)c1` [compound 2610, 1-dichloroacetyl-3,5-bis(3,4-dichlorobenzylidene)-4-piperidone], the selectivity ratio at 48 h amounted to 6.66 in data set [4]; 5.55 in [6]; 8.33 in data set [8]; 1.65 in [10]; 1.66 in data set [12]; 5.55 in data set [13]. The selectivity ratio at 48 h in data set [15] came out at 0.12; in data set [19], 0.48; in [21], 0.44; in data set [23] it was 0.26; in data set [25], 0.599; in [27] it was 7.66. Further, the selectivity ratio at 48 h in [29] turned out to be 22.2. The CC20 in data set [5] stood at 37.2 nM; in data set [16], 1516.4 nM. In addition, the CC50 in data set [7] turned out to be 36 nM; in data set [9], 24 nM; in data set [11] it was 121 nM; in data set [14], 36 nM; in data set [16] (setting [41]), 3790 nM; in data set [16] (COLO 205, 48 h), 1660 nM. In addition, the CC50 in data set [20] came to 414 nM; in [22], 446 nM; in [24], 762 nM; in data set [26], 334 nM; in data set [28], 26.1 nM; in data set [30], 9 nM. Moreover, the CC50 at 48 h in [12] was 120 nM; in data set [17], 176 nM; in data set [18], 200 nM. Further, the “PS externalization (Annexin V-FITC positive cells)” value in data set [31] and in data set [32] was “significant PS externalization” throughout. The ROS accumulation result in data set [33] and in data set [34] was “Significant ROS” in each case. For the same compound, the mitochondrial depolarization entry in data set [35] and in data set [36] was “significant mitochondrial depolarization” each time. The caspase-3/7 activation entry in [37] and in data set [38] was “significant caspase-3/7 activation” in each case. Moreover, the “DNA fragmentation (sub G0/G1)” value in data set [39] and in [40] was “caused DNA fragmentation on both cell lines” in each case. Moreover, in [40], the cell cycle profile result is “did not alter the cell cycle profile”. Also, the “accumulation … (densitometry)” value in data set [3] came out at 1.41 fold increase.

These data come from paper PMC9896656 (Investigational new drugs, 2022).
